ChEMBL document CHEMBL4308898, “Synthesis and biological evaluation of arylpiperazine derivatives as potential anti-prostate cancer agents” (Bioorg Med Chem, 2019)
Calls of active or inactive are those of the source. The calls are words filed in the database; no cut-off is given here.

Tests used:
PC-3 = assay: Antiproliferative activity against human PC3 cells after 24 hrs by CCK-8 assay; format: functional, cell-based; conditions: PC-3, 24 h
Method in brief: (§1)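 Media with 10% FBS plus penicillin/streptomycin: RPMI1640 (DU145), F12 (LNCaP), DMEM (PC-3). Log-phase cells seeded at 1 × 10^5 cells/mL and grown 24 h at 37 °C, 5% CO2, then given various compound concentrations for 24 h. CCK-8 added for 1 h, absorbance read at 450 nm. Inhibition = (1 − OD treated/OD control) × 100%. IC50 from linear regression; three independent experiments.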

DU-145 = assay: Antiproliferative activity against human DU145 cells after 24 hrs by CCK-8 assay; format: functional, cell-based; conditions: DU-145, 24 h; method in brief: as §1
LNCaP = assay: Antiproliferative activity against human LNCAP cells after 24 hrs by CCK-8 assay; format: functional, cell-based; method in brief: as §1
RWPE-1 = assay: Antiproliferative activity against human RWPE1 cells after 24 hrs by CCK-8 assay; format: cell-based; conditions: RWPE-1, 24 h
Method in brief: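 RWPE-1 grown in DMEM with 10% FBS, penicillin 100 U/mL and streptomycin 0.1 mg/mL at 37 °C, 5% CO2. Log-phase cells seeded at 1 × 10^5 cells/mL, cultured 24 h, then exposed to various compound concentrations for 24 h. CCK-8 added, 1 h at 37 °C, absorbance read at 450 nm. Inhibition = (1 − OD treated/OD control) × 100%. IC50 by linear regression of concentration-response curves. Three independent experiments.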

[1] = molecular target: T1, Androgen receptor (Homo sapiens) (UniProt P10275); conditions: at 10 µM
T1 sequence (whole entry): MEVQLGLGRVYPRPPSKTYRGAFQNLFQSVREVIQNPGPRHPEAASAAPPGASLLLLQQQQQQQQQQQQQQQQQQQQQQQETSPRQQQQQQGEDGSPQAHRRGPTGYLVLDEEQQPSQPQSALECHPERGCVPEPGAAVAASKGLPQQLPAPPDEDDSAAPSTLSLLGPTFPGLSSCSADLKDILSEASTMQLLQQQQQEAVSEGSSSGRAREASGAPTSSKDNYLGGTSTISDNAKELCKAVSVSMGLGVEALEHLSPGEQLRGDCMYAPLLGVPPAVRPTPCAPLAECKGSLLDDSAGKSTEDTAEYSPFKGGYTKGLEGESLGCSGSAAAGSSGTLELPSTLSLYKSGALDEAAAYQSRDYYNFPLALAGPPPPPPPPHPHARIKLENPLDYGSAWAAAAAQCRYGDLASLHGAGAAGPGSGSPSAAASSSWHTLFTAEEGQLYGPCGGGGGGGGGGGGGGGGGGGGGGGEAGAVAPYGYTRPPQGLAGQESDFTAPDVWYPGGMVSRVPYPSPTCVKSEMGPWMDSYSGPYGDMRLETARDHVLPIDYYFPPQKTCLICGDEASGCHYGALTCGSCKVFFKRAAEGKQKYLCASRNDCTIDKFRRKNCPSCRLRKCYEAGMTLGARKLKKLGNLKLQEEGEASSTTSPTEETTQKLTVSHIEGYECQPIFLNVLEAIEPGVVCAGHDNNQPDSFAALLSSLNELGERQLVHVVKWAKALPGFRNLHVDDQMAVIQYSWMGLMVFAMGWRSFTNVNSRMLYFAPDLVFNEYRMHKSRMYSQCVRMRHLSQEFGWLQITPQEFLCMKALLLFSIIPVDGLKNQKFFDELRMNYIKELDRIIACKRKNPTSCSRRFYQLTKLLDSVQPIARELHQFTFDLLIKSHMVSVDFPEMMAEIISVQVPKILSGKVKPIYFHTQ

Androgen receptor = molecular target: T2, Androgen receptor (Rattus norvegicus, UniProt P15207); assay: Displacement of fluormone-AL Green from His-tagged/GST-fused recombinant rat androgen receptor LBD expressed in insect cells measured after 4 hrs by fluorescence polarization assay
T2 sequence (P15207 whole entry): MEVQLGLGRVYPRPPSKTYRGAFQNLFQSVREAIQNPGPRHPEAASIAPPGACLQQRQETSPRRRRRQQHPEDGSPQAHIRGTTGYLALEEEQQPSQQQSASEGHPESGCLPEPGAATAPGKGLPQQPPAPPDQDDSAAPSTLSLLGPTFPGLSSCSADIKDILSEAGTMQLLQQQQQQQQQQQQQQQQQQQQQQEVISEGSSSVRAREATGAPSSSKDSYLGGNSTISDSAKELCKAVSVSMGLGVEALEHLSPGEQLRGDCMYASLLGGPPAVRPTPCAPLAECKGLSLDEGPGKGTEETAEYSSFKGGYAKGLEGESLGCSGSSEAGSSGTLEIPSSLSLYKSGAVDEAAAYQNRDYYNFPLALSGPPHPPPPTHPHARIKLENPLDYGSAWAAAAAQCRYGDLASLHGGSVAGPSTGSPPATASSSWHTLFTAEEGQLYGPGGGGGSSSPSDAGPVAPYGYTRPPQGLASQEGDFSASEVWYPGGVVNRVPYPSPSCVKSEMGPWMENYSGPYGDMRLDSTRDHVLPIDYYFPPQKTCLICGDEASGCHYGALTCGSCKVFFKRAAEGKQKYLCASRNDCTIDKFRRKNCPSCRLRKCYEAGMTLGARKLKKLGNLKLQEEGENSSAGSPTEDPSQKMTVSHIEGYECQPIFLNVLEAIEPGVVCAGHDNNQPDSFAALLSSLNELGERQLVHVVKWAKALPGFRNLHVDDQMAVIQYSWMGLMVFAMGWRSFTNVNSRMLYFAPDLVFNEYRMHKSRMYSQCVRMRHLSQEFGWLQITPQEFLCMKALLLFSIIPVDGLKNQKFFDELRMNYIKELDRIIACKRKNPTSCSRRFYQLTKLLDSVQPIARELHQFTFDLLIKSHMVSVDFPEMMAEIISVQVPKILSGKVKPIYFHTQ

Row | Structure (SMILES) | IC50 (PC-3) [µM] | IC50 (DU-145) [µM] | IC50 (LNCaP) [µM] | IC50 (RWPE-1) [µM] | inhibition [1] | IC50 (Androgen receptor) [µM]
1 | Clc1ccccc1OCCc1ccc(CN2CCN(c3ccccc3)CC2)cc1 | > 50 | 38.6 | > 50 | > 50 | – | –
2 | c1ccc(OCCc2ccc(CN3CCN(c4ccccc4)CC3)cc2)cc1 | 8.2 | 9.82 | 6.67 | > 50 | 40.6% | –
3 | Fc1ccccc1OCCc1ccc(CN2CCN(c3ccccc3)CC2)cc1 | 48.8 | 7.21 | 17.8 | 19.7 | – | –
4 | N#Cc1ccc(OCCc2ccc(CN3CCN(c4ccccc4)CC3)cc2)c(F)c1 | > 50 | 0.77 | > 50 | > 50 | 24.5% | –
5 | FC(F)(F)c1ccc(OCCc2ccc(CN3CCN(c4ccccc4)CC3)cc2)cc1 | 4.96 | 4.81 | 8.76 | 13.2 | 48.2% | 4.03
6 | Clc1ccc(OCCc2ccc(CN3CCN(c4ccccc4)CC3)cc2)cc1Cl | 23 | 5.36 | 19.8 | > 50 | 41.1% | –
7 | Cc1cc(C)cc(OCCc2ccc(CN3CCN(c4ccccc4)CC3)cc2)c1 | 2.99 | 3.44 | 7.43 | 4.86 | 16.7% | –
8 | CC(C)(C)c1ccc(OCCc2ccc(CN3CCN(c4ccccc4)CC3)cc2)cc1 | 4.86 | 28 | 17.9 | 21.1 | – | –
9 | Clc1ccc(OCCc2ccc(CN3CCN(c4ccccc4)CC3)cc2)cc1 | 3.59 | 9.2 | 8.64 | 4.76 | 32.4% | –
10 | Clc1cc(Cl)cc(OCCc2ccc(CN3CCN(c4ccccc4)CC3)cc2)c1 | 10.1 | 13.2 | 19.4 | 47.2 | – | –
11 | c1ccc(N2CCN(Cc3ccc(CCOc4ccc5c(c4)CCCC5)cc3)CC2)cc1 | > 50 | 40.4 | > 50 | > 50 | – | –
12 | O=[N+]([O-])c1ccc(OCCc2ccc(CN3CCN(c4ccccc4)CC3)cc2)cc1 | 9.23 | 8.74 | 8.51 | 3.87 | 50.1% | 3.82
13 | C[C@]12C=CC3=C4CCC(=O)C=C4CC[C@H]3[C@@H]1CC[C@@]2(C)O | – | – | – | – | inactive | –
14 | Cc1ccc(OCCc2ccc(CN3CCN(c4ccccc4)CC3)cc2)cc1 | 1.47 | 10.1 | 5.62 | > 50 | 54.7% | 3.66
15 | Cc1ccc(OCCc2ccc(CN3CCN(c4ccccc4)CC3)cc2)cc1C | 6.72 | 15.6 | 17.6 | 12.3 | – | –
16 | N#Cc1ccccc1OCCc1ccc(CN2CCN(c3ccccc3)CC2)cc1 | > 50 | 2.51 | > 50 | > 50 | 32.1% | –
17 | COc1ccccc1N1CCN(CC(O)COc2cccc3ccccc23)CC1 (stereo unspecified) [NAFTOPIDIL] | – | – | – | > 50 | – | –
18 | CC(C)(C)NC(=O)[C@H]1CC[C@H]2[C@@H]3CC[C@H]4NC(=O)C=C[C@]4(C)[C@H]3CC[C@]12C [FINASTERIDE] | – | 14.5 | 13.5 | – | – | –
19 | c1ccc(N2CCN(Cc3ccc(CCOc4cccc5c4CCCC5)cc3)CC2)cc1 | 17.7 | 12.2 | 19.3 | 27.8 | – | –
20 | Cc1ccccc1OCCc1ccc(CN2CCN(c3ccccc3)CC2)cc1 | 15.1 | 29.2 | 34.9 | > 50 | – | –
21 | CCOc1ccc(OCCc2ccc(CN3CCN(c4ccccc4)CC3)cc2)cc1 | > 50 | 14.2 | > 50 | > 50 | – | –
22 | Fc1ccc(OCCc2ccc(CN3CCN(c4ccccc4)CC3)cc2)cc1 | 5.7 | 6.86 | 7.83 | 4.62 | 35.1% | –
23 | FC(F)(F)c1ccccc1OCCc1ccc(CN2CCN(c3ccccc3)CC2)cc1 | > 50 | 9.43 | 32.2 | > 50 | – | –
24 | COc1ccccc1OCCc1ccc(CN2CCN(c3ccccc3)CC2)cc1 | > 50 | > 50 | > 50 | > 50 | – | –
25 | CC(C)c1ccc(OCCc2ccc(CN3CCN(c4ccccc4)CC3)cc2)cc1 | > 50 | 6.4 | > 50 | > 50 | 40.2% | –
26 | COc1ccc(OCCc2ccc(CN3CCN(c4ccccc4)CC3)cc2)cc1 | 8.95 | 9.79 | 7.46 | > 50 | 67.1% | 1.15
27 | Brc1ccc(OCCc2ccc(CN3CCN(c4ccccc4)CC3)cc2)cc1 | 6.69 | 10.1 | 13.5 | 15.7 | – | –
28 | N#Cc1ccc(OCCc2ccc(CN3CCN(c4ccccc4)CC3)cc2)cc1 | 1.05 | 46.2 | 43.6 | > 50 | 47.2% | 4.22
29 | c1ccc(N2CCN(Cc3ccc(CCOc4cccc5ccccc45)cc3)CC2)cc1 | 4.72 | 16 | 8.92 | 12.2 | 32.5% | –
30 | Brc1ccccc1OCCc1ccc(CN2CCN(c3ccccc3)CC2)cc1 | > 50 | 11.6 | 41.9 | > 50 | – | –
